In brackets after ≈: the same amount, converted by molar mass.
Key:
Escherichia coli [1] = test: Antimicrobial activity against multidrug-resistant Escherichia coli assessed as reduction in bacterial growth incubated for 20 hrs by broth microdilution analysis; assay type: functional
In short: (§1)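 MIC was determined by broth microdilution per CLSI/EUCAST. Inoculum was 10^5 CFU/mL in cation-adjusted Mueller-Hinton broth with TES, with compounds in DMSO, incubated 20 h at 35 °C. MIC was read visually as the lowest concentration without turbidity. Tetracycline was the plate control.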

Enterococcus faecalis = test: Antimicrobial activity against Enterococcus faecalis DRK 057 assessed as reduction in bacterial growth incubated for 20 hrs by broth microdilution analysis; assay type: functional
Staphylococcus aureus [2] = test: Antimicrobial activity against cefoxitin/gentamicin/kanamycin/rifampicin/streptomycin/sulfamethoxazole/tetracycline-resistant Staphylococcus aureus assessed as reduction in bacterial growth incubated for 20 hrs by broth microdilution analysis; assay type: functional; in short: as §1
[3] = molecular target: DNA topoisomerase 2-alpha (Homo sapiens) (UniProt P11388); test: Inhibition of human DNA topoisomerase 2-alpha assessed as residual activity at 100 uM incubated for 30 mins relative to control
Topoisomerase IV = Topoisomerase IV (Staphylococcus aureus, UniProt P0C1S7+P0C1U9); test: Inhibition of Staphylococcus aureus DNA topoisomerase 4 relaxation activity measured for 30 mins; assay type: protein-complex assay
Chain of Topoisomerase IV (P0C1U9 whole entry): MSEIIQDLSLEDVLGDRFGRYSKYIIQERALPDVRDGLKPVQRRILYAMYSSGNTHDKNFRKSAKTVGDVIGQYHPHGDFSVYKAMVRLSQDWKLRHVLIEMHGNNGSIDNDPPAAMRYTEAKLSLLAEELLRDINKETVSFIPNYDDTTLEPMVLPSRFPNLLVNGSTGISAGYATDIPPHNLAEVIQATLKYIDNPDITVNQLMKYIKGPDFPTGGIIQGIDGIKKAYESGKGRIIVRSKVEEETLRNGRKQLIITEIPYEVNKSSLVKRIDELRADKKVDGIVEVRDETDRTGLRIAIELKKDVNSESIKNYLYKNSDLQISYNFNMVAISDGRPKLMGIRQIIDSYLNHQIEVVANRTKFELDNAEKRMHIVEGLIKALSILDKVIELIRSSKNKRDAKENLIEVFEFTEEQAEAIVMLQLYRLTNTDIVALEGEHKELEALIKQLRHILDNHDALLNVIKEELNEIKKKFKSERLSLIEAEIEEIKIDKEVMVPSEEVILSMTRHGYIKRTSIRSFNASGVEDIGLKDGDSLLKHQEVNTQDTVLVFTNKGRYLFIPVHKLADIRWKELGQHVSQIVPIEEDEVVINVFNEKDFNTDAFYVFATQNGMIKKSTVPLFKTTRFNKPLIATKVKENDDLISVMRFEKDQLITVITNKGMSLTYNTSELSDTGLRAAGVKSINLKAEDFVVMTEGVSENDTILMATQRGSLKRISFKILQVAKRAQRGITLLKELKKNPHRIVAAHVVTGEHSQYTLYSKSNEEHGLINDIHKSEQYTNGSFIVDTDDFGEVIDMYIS
Chain of Topoisomerase IV (P0C1S7 whole entry): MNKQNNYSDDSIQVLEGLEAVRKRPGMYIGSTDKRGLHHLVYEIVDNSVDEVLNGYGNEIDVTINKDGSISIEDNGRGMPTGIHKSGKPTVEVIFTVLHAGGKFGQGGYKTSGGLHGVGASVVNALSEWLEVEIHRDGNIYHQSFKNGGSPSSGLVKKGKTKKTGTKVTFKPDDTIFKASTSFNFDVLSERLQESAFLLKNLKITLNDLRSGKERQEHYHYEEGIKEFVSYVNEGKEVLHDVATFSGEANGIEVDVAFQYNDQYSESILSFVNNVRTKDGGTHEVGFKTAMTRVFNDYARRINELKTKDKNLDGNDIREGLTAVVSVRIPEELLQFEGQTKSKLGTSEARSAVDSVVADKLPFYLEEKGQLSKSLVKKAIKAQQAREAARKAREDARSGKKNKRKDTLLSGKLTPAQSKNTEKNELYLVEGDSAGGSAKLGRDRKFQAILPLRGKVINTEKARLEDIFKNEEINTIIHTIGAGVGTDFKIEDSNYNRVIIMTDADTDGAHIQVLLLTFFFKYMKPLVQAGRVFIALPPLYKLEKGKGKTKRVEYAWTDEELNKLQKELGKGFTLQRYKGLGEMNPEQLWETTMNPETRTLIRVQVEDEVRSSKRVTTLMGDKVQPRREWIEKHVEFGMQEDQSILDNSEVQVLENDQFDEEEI
In short: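 TopoIV relaxation plate assay: 1.5 U enzyme with 0.75 µg supercoiled pNO1 plasmid, inhibitor in 10% DMSO/0.008% Tween-20, 37 °C 30 min; E. coli buffer 40 mM HEPES-KOH pH 7.6 with 1 mM ATP, S. aureus buffer 50 mM Tris pH 7.5 with 1.5 mM ATP.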

hERG [4] = test: Selectivity index, ratio of IC50 for inhibition of hERG fluorescence polarization assay to MIC for antimicrobial activity against multidrug-resisitant Staphylococcus aureus assessed as reduction in bacterial growth; assay type: toxicity; conditions: human; read-out: Selectivity Index
DNA gyrase [5] = molecular target: DNA gyrase (Escherichia coli, UniProt P0AES4+P0AES6); test: Inhibition of Escherichia coli DNA gyrase supercoiling incubated for 30 mins in presence of ATP; assay type: protein-complex assay
In short: (§2)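 Gyrase supercoiling plate assay (triplex capture on streptavidin plates with immobilized biotinylated oligonucleotide): 1.5 U enzyme, 0.75 µg relaxed pNO1 plasmid, inhibitor in 10% DMSO/0.008% Tween-20, 37 °C 30 min, 30 µl. Buffer for E. coli: 35 mM Tris pH 7.5, 1 mM ATP; S. aureus: 40 mM HEPES-KOH pH 7.6, 2 mM ATP, 500 mM K-glutamate. Diamond dye fluorescence (ex 495/em 537 nm). Pre-screen 100 and 1 µM; IC50 from seven concentrations by four-parameter fit, mean of two runs.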

[6] = Inhibition of Escherichia coli DNA topoisomerase 4 relaxation activity measured for 30 mins
In short: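 TopoIV relaxation plate assay: 1.5 U enzyme with 0.75 µg supercoiled pNO1 plasmid, inhibitor in 10% DMSO/0.008% Tween-20, 37 °C 30 min; E. coli buffer 40 mM HEPES-KOH pH 7.6 with 1 mM ATP, S. aureus buffer 50 mM Tris pH 7.5 with 1.5 mM ATP. Triplex capture, Diamond dye fluorescence 495/537 nm.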

[7] = molecular target: Voltage-gated inwardly rectifying potassium channel KCNH2 (Homo sapiens, UniProt Q12809); test: Inhibition of hERG fluorescence polarization assay; assay type: toxicity
Chain of Voltage-gated inwardly rectifying potassium channel KCNH2 (Q12809 whole entry): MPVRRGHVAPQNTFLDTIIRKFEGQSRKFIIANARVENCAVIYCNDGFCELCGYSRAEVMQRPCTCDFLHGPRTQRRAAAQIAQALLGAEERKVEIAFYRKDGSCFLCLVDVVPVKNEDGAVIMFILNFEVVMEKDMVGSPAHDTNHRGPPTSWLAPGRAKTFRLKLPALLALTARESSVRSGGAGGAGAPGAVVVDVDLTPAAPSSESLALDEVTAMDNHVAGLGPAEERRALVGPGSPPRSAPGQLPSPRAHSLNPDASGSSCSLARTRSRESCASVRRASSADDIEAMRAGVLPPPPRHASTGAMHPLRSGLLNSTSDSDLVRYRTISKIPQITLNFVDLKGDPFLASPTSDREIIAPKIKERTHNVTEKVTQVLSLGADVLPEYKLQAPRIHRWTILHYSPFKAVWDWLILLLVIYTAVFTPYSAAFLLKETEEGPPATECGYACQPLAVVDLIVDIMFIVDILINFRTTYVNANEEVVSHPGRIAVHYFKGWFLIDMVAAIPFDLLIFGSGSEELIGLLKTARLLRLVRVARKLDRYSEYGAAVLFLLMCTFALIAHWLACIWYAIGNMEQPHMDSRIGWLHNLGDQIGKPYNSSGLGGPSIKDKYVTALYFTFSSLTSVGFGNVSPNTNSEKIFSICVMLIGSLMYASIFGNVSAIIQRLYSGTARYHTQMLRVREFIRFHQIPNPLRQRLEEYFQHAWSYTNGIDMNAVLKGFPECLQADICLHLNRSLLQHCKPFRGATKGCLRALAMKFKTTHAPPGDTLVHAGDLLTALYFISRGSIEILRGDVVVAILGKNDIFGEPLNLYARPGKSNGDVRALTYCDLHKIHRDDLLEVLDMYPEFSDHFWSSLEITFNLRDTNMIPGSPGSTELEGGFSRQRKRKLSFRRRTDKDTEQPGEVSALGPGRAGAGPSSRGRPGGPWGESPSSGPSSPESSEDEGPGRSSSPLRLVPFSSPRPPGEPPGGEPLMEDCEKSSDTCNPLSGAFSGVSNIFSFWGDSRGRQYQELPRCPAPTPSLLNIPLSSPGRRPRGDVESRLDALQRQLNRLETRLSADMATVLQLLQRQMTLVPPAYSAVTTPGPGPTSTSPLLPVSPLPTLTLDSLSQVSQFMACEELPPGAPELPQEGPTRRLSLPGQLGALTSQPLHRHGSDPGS

DNA gyrase [8] = molecular target: DNA gyrase (Staphylococcus aureus, UniProt P0A0K8+P20831); test: Inhibition of Staphylococcus aureus DNA gyrase supercoiling incubated for 30 mins in presence of ATP; assay type: protein-complex assay; in short: as §2
Chain of DNA gyrase (Staphylococcus aureus, UniProt P0A0K8+P20831) (P0A0K8 whole entry): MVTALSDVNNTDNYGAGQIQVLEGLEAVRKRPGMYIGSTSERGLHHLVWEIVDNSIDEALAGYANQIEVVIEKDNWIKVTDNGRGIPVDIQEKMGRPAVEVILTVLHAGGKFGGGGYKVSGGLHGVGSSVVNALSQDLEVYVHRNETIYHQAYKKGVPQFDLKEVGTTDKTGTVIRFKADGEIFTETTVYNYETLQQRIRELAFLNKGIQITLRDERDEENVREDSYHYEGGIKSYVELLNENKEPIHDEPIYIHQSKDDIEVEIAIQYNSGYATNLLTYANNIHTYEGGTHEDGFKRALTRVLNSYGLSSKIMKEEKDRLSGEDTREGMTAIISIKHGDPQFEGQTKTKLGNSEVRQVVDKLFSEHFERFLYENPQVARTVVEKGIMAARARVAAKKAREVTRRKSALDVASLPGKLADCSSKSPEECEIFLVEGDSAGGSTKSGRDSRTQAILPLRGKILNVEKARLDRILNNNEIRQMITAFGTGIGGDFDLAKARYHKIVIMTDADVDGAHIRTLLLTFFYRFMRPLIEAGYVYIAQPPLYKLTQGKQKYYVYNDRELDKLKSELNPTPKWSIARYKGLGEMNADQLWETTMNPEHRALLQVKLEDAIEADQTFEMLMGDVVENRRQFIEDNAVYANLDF
Chain of DNA gyrase (Staphylococcus aureus, UniProt P0A0K8+P20831) (P20831 whole entry): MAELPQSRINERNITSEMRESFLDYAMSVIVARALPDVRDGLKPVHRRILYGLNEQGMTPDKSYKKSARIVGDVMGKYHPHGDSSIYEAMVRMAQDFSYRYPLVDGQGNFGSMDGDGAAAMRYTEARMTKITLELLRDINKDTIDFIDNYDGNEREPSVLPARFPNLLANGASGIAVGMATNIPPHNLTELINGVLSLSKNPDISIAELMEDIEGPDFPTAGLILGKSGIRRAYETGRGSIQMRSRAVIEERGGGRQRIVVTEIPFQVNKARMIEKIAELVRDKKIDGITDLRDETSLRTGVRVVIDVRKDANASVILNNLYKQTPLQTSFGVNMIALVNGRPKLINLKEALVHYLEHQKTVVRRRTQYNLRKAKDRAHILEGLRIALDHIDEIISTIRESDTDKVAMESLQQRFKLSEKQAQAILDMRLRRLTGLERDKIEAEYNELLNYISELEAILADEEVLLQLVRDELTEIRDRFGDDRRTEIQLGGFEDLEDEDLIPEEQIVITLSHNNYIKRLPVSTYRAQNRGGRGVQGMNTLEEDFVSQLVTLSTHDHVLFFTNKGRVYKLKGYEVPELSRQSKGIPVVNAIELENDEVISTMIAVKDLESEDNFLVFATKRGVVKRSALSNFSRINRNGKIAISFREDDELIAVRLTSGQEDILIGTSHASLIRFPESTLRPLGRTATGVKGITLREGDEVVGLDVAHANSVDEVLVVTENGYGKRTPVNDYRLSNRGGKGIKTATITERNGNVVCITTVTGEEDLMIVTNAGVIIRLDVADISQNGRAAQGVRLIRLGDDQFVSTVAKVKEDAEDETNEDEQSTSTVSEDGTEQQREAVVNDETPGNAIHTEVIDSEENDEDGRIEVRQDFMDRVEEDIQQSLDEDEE

Staphylococcus aureus [9] = test: Antimicrobial activity against Staphylococcus aureus ATCC 29213 assessed as reduction in bacterial growth incubated for 20 hrs by broth microdilution analysis; assay type: functional; in short: as §1
Pseudomonas aeruginosa = test: Antimicrobial activity against Pseudomonas aeruginosa RDK 184 assessed as reduction in bacterial growth incubated for 20 hrs by broth microdilution analysis; assay type: functional
[10] = Antimicrobial activity against Salmonella alachua RDK 030c assessed as reduction in bacterial growth incubated for 20 hrs by broth microdilution analysis; assay type: functional
Staphylococcus aureus [11] = test: Antimicrobial activity against cefoxitin/ciprofloxacin/clindamycin/erythromycin/tetracycline/thiamulin/trimethoprim-resistant Staphylococcus aureus assessed as reduction in bacterial growth incubated for 20 hrs by broth microdilution analysis; assay type: functional; in short: as §1
Staphylococcus aureus [12] = test: Antimicrobial activity against multidrug-resistant Staphylococcus aureus assessed as reduction in bacterial growth incubated for 20 hrs by broth microdilution analysis; assay type: functional; in short: as §1
Escherichia coli [13] = test: Antimicrobial activity against Escherichia coli ATCC 25922 assessed as reduction in bacterial growth incubated for 20 hrs by broth microdilution analysis; assay type: functional
Acinetobacter baumannii = test: Antimicrobial activity against Acinetobacter baumannii assessed as reduction in bacterial growth incubated for 20 hrs by broth microdilution analysis; assay type: functional
Escherichia coli [14] = test: Antimicrobial activity against Escherichia coli N43 assessed as reduction in bacterial growth incubated for 20 hrs by broth microdilution analysis; assay type: functional
Escherichia coli [15] = test: Antimicrobial activity against Escherichia coli D22 assessed as reduction in bacterial growth incubated for 20 hrs by broth microdilution analysis; assay type: functional
HepG2 [16] = test: Cytotoxicity against human HepG2 cells assessed as inhibition of cell growth at 50 uM incubated for 72 hrs by […]; assay type: functional; design: scale not given: the % may be the effect or the level left
In short: (§3)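 HepG2 in DMEM with 10% FBS, 2 mM glutamine, penicillin/streptomycin, 37 °C, 5% CO₂; seeded 8,000 cells/well, attached overnight, then treated 1.25–100 µM or vehicle for 72 h. Metabolic activity by CellTiter 96 Aqueous One (MTS) absorbance 492 nm.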

hERG [17] = test: Selectivity index, ratio of IC50 for inhibition of hERG fluorescence polarization assay to MIC for antimicrobial activity against Staphylococcus aureus ATCC 29213 assessed as reduction in bacterial growth; assay type: toxicity; conditions: human; read-out: Selectivity Index
Klebsiella pneumoniae = test: Antimicrobial activity against Klebsiella pneumoniae assessed as reduction in bacterial growth incubated for 20 hrs by broth microdilution analysis; assay type: functional
HepG2 [18] = test: Cytotoxicity against human HepG2 cells assessed as inhibition of cell growth incubated for 72 hrs by […]; assay type: functional, cell-based; conditions: HepG2, 72 h; in short: as §3
[19] = Acute toxicity in zebrafish embryos assessed as lethal concentration compound administered from 6 hrs post fertilization and measured after 120 hrs post fertilization; design: species or system Danio rerio; conditions: in vivo
In short: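 Wild-type AB zebrafish embryos in E3 medium at 28 °C were exposed by immersion from 6 hpf to 0.39–25 µg/mL (top dose 12.5 µg/mL for one compound), with DMSO at most 0.25%. Controls were 0.25% DMSO and 25 µg/mL doxorubicin. Embryos were inspected daily for death and toxicity signs through 120 hpf. Runs were in triplicate, with 24 embryos per concentration.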

SMILES	MIC (Escherichia coli [1])	MIC (Enterococcus faecalis) [µM]	MIC (Staphylococcus aureus [2]) [µM]	Activity [3] [%]	IC50 (Topoisomerase IV) [nM]	selectivity ratio (hERG [4])	IC50 (DNA gyrase [5]) [nM]	IC50 [6] [nM]	IC50 [7] [nM]	IC50 (DNA gyrase [8]) [nM]	MIC (Staphylococcus aureus [9])	MIC (Pseudomonas aeruginosa) [µM]	MIC [10] [µM]	MIC (Staphylococcus aureus [11])	MIC (Staphylococcus aureus [12]) [µM]	MIC (Escherichia coli [13])	MIC (Acinetobacter baumannii)	MIC (Escherichia coli [14])	MIC (Escherichia coli [15])	MIC (Klebsiella pneumoniae)	also measured
COc1ccc2nccc(CCN3CCC(NC(=O)c4cc(F)c(Cl)c(F)c4)CC3)c2n1	> 278 µM	2.17 (≈ 1 µg/mL)	0.137 (≈ 0.0631 µg/mL)	101	177	0.656	236	41	178	220	0.137 µM	> 278	> 278	0.271 µM	0.271 (≈ 0.125 µg/mL)	69.4 µM	4.34 µM	0.135 µM	0.542 µM	> 278 µM	Activity (HepG2 [16]): 84%; selectivity ratio (hERG [17]): 1.3
COc1ccc2nccc(OC[C@H]3CC[C@H](NC(=O)c4ccc(I)c(F)c4)CC3)c2n1	> 239 µM	> 239	> 239	99.1	> 100000	≥ 0.125	> 100000	> 100000	> 30000	> 100000	239 µM	> 239	> 239	239 µM	> 239	239 µM	> 239 µM	239 µM	239 µM	> 239 µM	Activity (HepG2 [16]): 96%; selectivity ratio (hERG [17]): ≥ 0.125
COc1ccc2nccc(CCN3CCC(NC(=O)c4ccc(I)c(F)c4)CC3)c2n1	> 240 µM	0.468 (≈ 0.25 µg/mL)	0.058 (≈ 0.031 µg/mL)	102	261	0.41	277	43	96	114	0.058 µM	> 240	> 240	0.234 µM	0.234 (≈ 0.125 µg/mL)	240 µM	240 µM	0.234 µM	0.468 µM	> 240 µM	Activity (HepG2 [16]): 89%; selectivity ratio (hERG [17]): 1.65
CN(C)[C@@H]1C(O)=C(C(N)=O)C(=O)[C@@]2(O)C(O)=C3C(=O)c4c(O)cccc4[C@@](C)(O)[C@H]3C[C@@H]12 [TETRACYCLINE]	> 4 µg/mL	–	–	–	–	–	–	–	–	–	0.25 µg/mL	–	–	> 4 µg/mL	–	1 µg/mL	> 4 µg/mL	0.25 µg/mL	1 µg/mL	> 4 µg/mL	–
COc1ccc2nccc(OC[C@@H]3CC[C@@H](NC(=O)c4cc(F)c(Cl)c(F)c4)CO3)c2n1	> 276 µM	8.62 (≈ 4 µg/mL)	0.136 (≈ 0.0631 µg/mL)	101	579	≥ 224	677	73	> 30000	445	0.136 µM	> 276	> 276	0.136 µM	0.269 (≈ 0.125 µg/mL)	276 µM	276 µM	0.134 µM	276 µM	> 276 µM	IC50 (HepG2 [18]): 9060 nM; selectivity ratio (hERG [17]): ≥ 224
COc1ccc2nccc(OC[C@H]3CC[C@H](NC(=O)c4cc(F)c(Cl)c(F)c4)CC3)c2n1	> 277 µM	> 277	277 (≈ 128 µg/mL)	100	> 100000	≥ 0.108	> 100000	> 100000	> 30000	> 100000	277 µM	> 277	> 277	277 µM	> 277	277 µM	> 277 µM	277 µM	277 µM	> 277 µM	Activity (HepG2 [16]): 96%; selectivity ratio (hERG [17]): ≥ 0.108
COc1ccc2nccc(OC[C@H]3CC[C@H](NC(=O)c4cc(F)c(Br)c(F)c4)CC3)c2n1	> 64.8 µM	> 64.8	> 64.8	101	> 100000	≥ 0.119	> 100000	> 100000	> 30000	> 100000	253 µM	> 64.8	> 64.8	64.8 µM	> 64.8	64.8 µM	> 64.8 µM	64.8 µM	64.8 µM	> 64.8 µM	Activity (HepG2 [16]): 90%; selectivity ratio (hERG [17]): ≥ 0.119
COc1ccc2nccc(CCN3CCC(NC(=O)c4cc(F)c(Br)c(F)c4)CC3)c2n1	253 µM	0.495 (≈ 0.25 µg/mL)	0.061 (≈ 0.0308 µg/mL)	102	84	0.493	114	40	122	108	0.061 µM	> 253	> 253	0.247 µM	0.125 (≈ 0.0632 µg/mL)	63.3 µM	3.96 µM	0.061 µM	0.247 µM	> 253 µM	Activity (HepG2 [16]): 61%; LC50 at 114 h [19]: > 25 µg/mL; selectivity ratio (hERG [17]): 1.99
COc1ccc2nccc(OC[C@@H]3CC[C@@H](NC(=O)c4ccc(I)c(F)c4)CO3)c2n1	> 238 µM	> 238	0.058 (≈ 0.0312 µg/mL)	102	783	≥ 520	358	92	> 30000	271	0.058 µM	> 238	> 238	0.058 µM	238 (≈ 128 µg/mL)	238 µM	> 238 µM	0.117 µM	238 µM	> 238 µM	IC50 (HepG2 [18]): 11200 nM; selectivity ratio (hERG [17]): ≥ 520
